According to ChEMBL document CHEMBL5724801, “EUbOPEN Chemogenomics Library - Multiplex” (2024):
“And” between values parts separate entries of the source, which are not always exact repeats. Equal values may be shown once.

Tested on: HEK-293T
Experiment: Multiplex assay against HEK293T
Format: toxicity, cell-based
Conditions: human
Method in brief: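 On a CQ1 microscope at 37°C and 5% CO2, live cells were imaged after compound addition. They had been stained at seeding with Hoechst33342, BioTracker Green Microtubule Cytoskeleton Dye, MitoTracker Red and Annexin V Alexa Fluor 680. CellPathfinder machine-learning gating assigned cells to Hoechst high-intensity objects or normal cells, normal cells to healthy, pyknosed or fragmented nuclei, and pyknosed cells to mitotic or apoptotic. Tubulin, mitochondrial-mass and membrane-permeability phenotypes are per cents of healthy-nucleus cells.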

[1] = 12 h, 1 µM, compound concentration 1 uM
[2] = 12 h, 10 µM, compound concentration 10 uM
[3] = 24 h, 1 µM, compound concentration 1 uM
[4] = 24 h, 10 µM, compound concentration 10 uM
[5] = 48 h, 1 µM, compound concentration 1 uM
[6] = 48 h, 10 µM, compound concentration 10 uM

COc1cc(C(=O)N2CC[C@@H](O)[C@@H](N)C2)cc2nc(-c3cc4ccccc4n3CC3CC3)n(C)c12.Cl
Population Apoptotic (%) [1]: 48% and 70% | Population Fragmented Nuclei (%) [1]: 6% and 2% | Population Healthy Nuclei (%) [1]: 79% and 77% | Population Hoechst High Intensity Objects (%) [1]: 10% and 15% | Population Membrane Permeable-Phenotype (%) [1]: 0% | Population Mitochondria Different-Phenotype (%) [1]: 56% and 71% | Population Mitotic Cells (%) [1]: 51% and 29% | Population Normal (%) [1]: 89% and 84% | Population Pyknosed Nuclei (%) [1]: 13% and 20% | Population Tubulin-Different-Phenotype (%) [1]: 52% and 37% | Total Cell Count [1]: 398 and 281 | Population Apoptotic (%) [2]: 71% | Population Fragmented Nuclei (%) [2]: 5% and 4% | Population Healthy Nuclei (%) [2]: 66% and 80% | Population Hoechst High Intensity Objects (%) [2]: 21% and 18% | Population Membrane Permeable-Phenotype (%) [2]: 0% and 2% | Population Mitochondria Different-Phenotype (%) [2]: 90% and 88% | Population Mitotic Cells (%) [2]: 28% | Population Normal (%) [2]: 78% and 81% | Population Pyknosed Nuclei (%) [2]: 28% and 15% | Population Tubulin-Different-Phenotype (%) [2]: 79% and 72% | Total Cell Count [2]: 260 and 350 | Population Apoptotic (%) [3]: 42% and 60% | Population Fragmented Nuclei (%) [3]: 9% and 7% | Population Healthy Nuclei (%) [3]: 77% and 79% | Population Hoechst High Intensity Objects (%) [3]: 6% and 12% | Population Membrane Permeable-Phenotype (%) [3]: 0% | Population Mitochondria Different-Phenotype (%) [3]: 42% and 64% | Population Mitotic Cells (%) [3]: 57% and 39% | Population Normal (%) [3]: 93% and 87% | Population Pyknosed Nuclei (%) [3]: 13% and 12% | Population Tubulin-Different-Phenotype (%) [3]: 33% and 30% | Total Cell Count [3]: 527 and 363 | Population Apoptotic (%) [4]: 58% and 65% | Population Fragmented Nuclei (%) [4]: 8% and 6% | Population Healthy Nuclei (%) [4]: 70% and 78% | Population Hoechst High Intensity Objects (%) [4]: 18% and 21% | Population Membrane Permeable-Phenotype (%) [4]: 0% | Population Mitochondria Different-Phenotype (%) [4]: 94% and 92% | Population Mitotic Cells (%) [4]: 41% and 34% | Population Normal (%) [4]: 81% and 78% | Population Pyknosed Nuclei (%) [4]: 20% and 15% | Population Tubulin-Different-Phenotype (%) [4]: 78% and 74% | Total Cell Count [4]: 312 and 411 | Population Apoptotic (%) [5]: 24% and 64% | Population Fragmented Nuclei (%) [5]: 9% | Population Healthy Nuclei (%) [5]: 79% and 80% | Population Hoechst High Intensity Objects (%) [5]: 5% and 7% | Population Membrane Permeable-Phenotype (%) [5]: 0% | Population Mitochondria Different-Phenotype (%) [5]: 37% and 48% | Population Mitotic Cells (%) [5]: 75% and 36% | Population Normal (%) [5]: 94% and 92% | Population Pyknosed Nuclei (%) [5]: 10% | Population Tubulin-Different-Phenotype (%) [5]: 28% and 22% | Total Cell Count [5]: 816 and 520 | Population Apoptotic (%) [6]: 76% | Population Fragmented Nuclei (%) [6]: 13% | Population Healthy Nuclei (%) [6]: 68% and 75% | Population Hoechst High Intensity Objects (%) [6]: 18% and 23% | Population Membrane Permeable-Phenotype (%) [6]: 0% | Population Mitochondria Different-Phenotype (%) [6]: 89% and 87% | Population Mitotic Cells (%) [6]: 23% | Population Normal (%) [6]: 81% and 76% | Population Pyknosed Nuclei (%) [6]: 17% and 10% | Population Tubulin-Different-Phenotype (%) [6]: 81% and 74% | Total Cell Count [6]: 386 and 467

CN(C)CCCc1cc(C(=O)Nc2ccc(-c3ccncc3)cc2)ccc1O.Cl.Cl
Population Apoptotic (%) [1]: 27% and 37% | Population Fragmented Nuclei (%) [1]: 5% | Population Healthy Nuclei (%) [1]: 79% and 82% | Population Hoechst High Intensity Objects (%) [1]: 9% and 8% | Population Membrane Permeable-Phenotype (%) [1]: 0% | Population Mitochondria Different-Phenotype (%) [1]: 48% and 58% | Population Mitotic Cells (%) [1]: 72% and 62% | Population Normal (%) [1]: 90% and 91% | Population Pyknosed Nuclei (%) [1]: 14% and 11% | Population Tubulin-Different-Phenotype (%) [1]: 37% and 14% | Total Cell Count [1]: 358 and 367 | Population Apoptotic (%) [2]: 31% and 60% | Population Fragmented Nuclei (%) [2]: 10% and 11% | Population Healthy Nuclei (%) [2]: 81% and 77% | Population Hoechst High Intensity Objects (%) [2]: 6% and 9% | Population Membrane Permeable-Phenotype (%) [2]: 0% and 2% | Population Mitochondria Different-Phenotype (%) [2]: 49% and 63% | Population Mitotic Cells (%) [2]: 68% and 39% | Population Normal (%) [2]: 93% and 90% | Population Pyknosed Nuclei (%) [2]: 7% and 11% | Population Tubulin-Different-Phenotype (%) [2]: 33% | Total Cell Count [2]: 460 and 391 | Population Apoptotic (%) [3]: 25% | Population Fragmented Nuclei (%) [3]: 11% and 9% | Population Healthy Nuclei (%) [3]: 78% and 83% | Population Hoechst High Intensity Objects (%) [3]: 5% | Population Membrane Permeable-Phenotype (%) [3]: 1% and 0% | Population Mitochondria Different-Phenotype (%) [3]: 26% and 32% | Population Mitotic Cells (%) [3]: 74% and 75% | Population Normal (%) [3]: 94% | Population Pyknosed Nuclei (%) [3]: 10% and 6% | Population Tubulin-Different-Phenotype (%) [3]: 21% and 9% | Total Cell Count [3]: 542 and 486 | Population Apoptotic (%) [4]: 32% and 47% | Population Fragmented Nuclei (%) [4]: 12% and 15% | Population Healthy Nuclei (%) [4]: 77% and 74% | Population Hoechst High Intensity Objects (%) [4]: 5% and 15% | Population Membrane Permeable-Phenotype (%) [4]: 0% | Population Mitochondria Different-Phenotype (%) [4]: 38% and 48% | Population Mitotic Cells (%) [4]: 67% and 52% | Population Normal (%) [4]: 94% and 84% | Population Pyknosed Nuclei (%) [4]: 9% | Population Tubulin-Different-Phenotype (%) [4]: 23% and 19% | Total Cell Count [4]: 588 and 505 | Population Apoptotic (%) [5]: 23% and 21% | Population Fragmented Nuclei (%) [5]: 11% and 16% | Population Healthy Nuclei (%) [5]: 81% and 75% | Population Hoechst High Intensity Objects (%) [5]: 2% and 5% | Population Membrane Permeable-Phenotype (%) [5]: 2% and 1% | Population Mitochondria Different-Phenotype (%) [5]: 19% and 24% | Population Mitotic Cells (%) [5]: 76% and 78% | Population Normal (%) [5]: 97% and 94% | Population Pyknosed Nuclei (%) [5]: 6% and 8% | Population Tubulin-Different-Phenotype (%) [5]: 14% and 13% | Total Cell Count [5]: 814 and 596 | Population Apoptotic (%) [6]: 29% and 58% | Population Fragmented Nuclei (%) [6]: 17% and 15% | Population Healthy Nuclei (%) [6]: 75% and 76% | Population Hoechst High Intensity Objects (%) [6]: 5% and 11% | Population Membrane Permeable-Phenotype (%) [6]: 1% and 0% | Population Mitochondria Different-Phenotype (%) [6]: 21% and 35% | Population Mitotic Cells (%) [6]: 70% and 41% | Population Normal (%) [6]: 94% and 88% | Population Pyknosed Nuclei (%) [6]: 6% and 7% | Population Tubulin-Different-Phenotype (%) [6]: 13% and 20% | Total Cell Count [6]: 883 and 641
